Compounds with a hit are over-represented: about 3.8% of the library has one in this group of screens.
MrgX1 ag – agonists of human MrgX1 receptor, primary screen, HEK293 cells, Fluo-4 calcium flux; Mas-related G-protein coupled receptor member X1 (Homo sapiens), Q96LB2; Fluo-4 calcium fluorescence, agonist mode; stronger effect = higher value; B-score at 10 µM; 0.44% of 310,000 active; AID 588627, 2011;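 active means calcium response B-score plate-corrected fluorescence ratio at least 3 library SD, with starting fluorescence B-score inside 5 SD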
Target sequence (Q96LB2 whole entry, looked up): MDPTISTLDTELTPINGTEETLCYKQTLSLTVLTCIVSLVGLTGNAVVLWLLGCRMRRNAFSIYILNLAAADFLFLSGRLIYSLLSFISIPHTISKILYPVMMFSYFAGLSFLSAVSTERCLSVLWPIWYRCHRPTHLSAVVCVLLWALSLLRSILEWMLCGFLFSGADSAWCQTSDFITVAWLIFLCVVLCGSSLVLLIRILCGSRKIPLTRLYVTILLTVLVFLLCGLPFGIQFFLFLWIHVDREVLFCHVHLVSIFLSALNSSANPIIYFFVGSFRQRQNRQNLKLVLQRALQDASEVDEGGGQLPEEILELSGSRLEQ
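System – MrgX1-expressing HEK293 cells · Incubation – cells plated overnight, dye loaded 0.5 h 37 °C, 0.5 h room temperature · Technique – kinetic Fluo-4 NW fluorescence of intracellular calcium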
RGS4 block – RGS4 inhibitors, primary screen, cell-based, HEK293 M3R inducible RGS4, calcium flux; Regulator of G-protein signaling 4 (Homo sapiens), P49798; Fluo-4 calcium flux; stronger effect = higher value; triggered by carbachol at its EC20; 0.45% of 310,000 active; B-score at 10 µM;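 active means B-score, a plate-corrected calcium signal, over three deviations above library mean, with baseline fluorescence within five deviations of library mean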;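 further: RGS4 expression induced by doxycycline in cells with stable M3 receptor; B-score is computed from the integrated fluorescence ratio over baseline after carbachol; higher B-score means a larger calcium signal and so more RGS4 inhibition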
Target sequence (P49798 whole entry, looked up): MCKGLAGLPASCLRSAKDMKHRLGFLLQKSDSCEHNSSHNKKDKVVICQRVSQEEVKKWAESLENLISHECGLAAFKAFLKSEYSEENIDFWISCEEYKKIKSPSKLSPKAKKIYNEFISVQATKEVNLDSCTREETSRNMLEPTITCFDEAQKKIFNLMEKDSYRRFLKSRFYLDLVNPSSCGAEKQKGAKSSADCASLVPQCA
MrgX1 antag – antagonists of human MrgX1 receptor, primary screen, HEK293 cells, Fluo-4 calcium flux; Mas-related G-protein coupled receptor member X1 (Homo sapiens), Q96LB2; BAM8-22 antagonism; stronger effect = lower value; B-score at 10 µM; 1.3% of 310,000 active; AID 588676, 2011;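 active means calcium-response B-score plate-corrected more than 3 library SD below zero, starting fluorescence within 5 deviations, no agonist response on first addition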;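 further: peak minus trough fluorescence over baseline after final BAM8-22 challenge near maximal dose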
Lipid droplet – inhibitors of hepatocyte lipid droplet formation, primary screen, imaging, high-throughput imaging, BODIPY stain; AID 1656, 2009; inhibition, % at 6.5 µM; 0.4% of 240,000 active; AML12 mouse hepatocytes, oleate lipid droplets;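 active means lipid droplet intensity inhibited by at least 50%, with more than 500 cells counted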
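material = mouse AML12 hepatocyte cell line, fixed after treatment | also added = 100 µM oleic acid challenge | doses = compound at 6.5 µM only | schedule = overnight exposure | technique = Image-based BODIPY and DAPI two-channel analysis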
MrgX1 PAM – positive allosteric modulators of MrgX1, primary screen, HEK293 cells, Fluo-4 calcium flux; Mas-related G-protein coupled receptor member X1 (Homo sapiens), Q96LB2; FDSS; stronger effect = higher value; B-score at 10 µM; 0.63% of 310,000 active; AID 588675, 2011;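 active means plate-corrected calcium response at least 3 library SD above typical, normal starting fluorescence, not activating the receptor alone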;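 further: compound read alongside a low EC10 to EC30 dose of BAM8-22 agonist; peak minus trough fluorescence over baseline measured at the second addition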
RGS4 pot – RGS4 potentiators or activators, primary screen, cell-based, HEK293 M3R inducible RGS4, calcium flux; AID 463111, 2010; B-score at 10 µM; 0.92% of 310,000 active; carbachol calcium flux Fluo4; stronger effect = lower value;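 active means B-score of the integrated calcium signal more than 4 SD below the library mean, with starting fluorescence not abnormally high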;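 further: negative B-score means reduced calcium response which marks RGS4 activation or potentiation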
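Also added: carbachol at ECmax as muscarinic agonist stimulus; Assay system: HEK293 cells with stable M3R and inducible RGS4; Timing: overnight RGS4 induction, 30 min dye load 37 °C, 20 min compound RT; Measured by: Fluo4-AM (2 µM) calcium-flux fluorescence, kinetic read.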
MrgX1 antag conf – MrgX1 receptor antagonists, duplicate retest, confirmation, HEK293 cells, Fluo-4 calcium flux; 19% of 2,300 active; BAM8-22 calcium flux; stronger effect = lower value; shares compounds with MrgX1 antag; remaining BAM8-22 calcium response % of control (stronger effect = lower value), % at 10 µM;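 active means remaining agonist calcium response no higher than 100% minus 3 SD of agonist-only control wells, with starting fluorescence near control levels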;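 further: agonist BAM8-22 given at a near maximal EC90 to ECmax level; peak minus minimum fluorescence divided by baseline after agonist addition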
HEK293 Ca flux – nonspecific calcium signal in parental HEK293, confirmation, counter-screen for MrgX1 antagonist project, parental HEK293 cells, Fluo-4 calcium flux; AID 624111, 2012; 2% of 4,000 active; Fluo-4 calcium fluorescence, FDSS; shares compounds with MrgX1 antag; fluorescence ratio F(max-min)/F0 at 10 µM;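 active means duplicate-averaged calcium fluorescence ratio at least three times the standard deviation of buffer wells, a nonspecific response in parental cells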
HEK293 Ca counter – calcium response in parental HEK293 cells, primary screen, counter-screen for MrgX1 allosteric activator project, cell-based, Fluo-4 calcium flux, duplicate | shares compounds with MrgX1 antag | Fluo-4 fluorescence ratio; stronger effect = higher value | fluorescence ratio F(max-min)/F0 at 10 µM | 0.4% of 4,000 active;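 active means calcium fluorescence ratio, averaged over duplicates, at least 3 SD of the buffer-well ratio, meaning a nonspecific response in receptor-free cells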;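 further: untransfected parental HEK293 lacking MrgX1 used as counterscreen for MrgX1 allosteric activators; fluorescence change taken during the second addition on a kinetic imager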
HEK293 Ca cntr2 – calcium response in parental HEK293 cells, primary screen, counter-screen for MrgX1 agonist project, cell-based, Fluo-4 calcium flux, duplicate, agonist mode | Fluo-4 calcium fluorescence (FDSS); stronger effect = higher value | AID 624115, 2012 | fluorescence ratio F(max-min)/F0 at 10 µM | 8.7% of 4,000 active | shares compounds with MrgX1 antag;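 active means calcium fluorescence ratio at least three times the spread of buffer wells, meaning a non-specific response in parental cells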
The depositor's hits bear a star; i = inactive; nt = no result given.

SMILES	MrgX1 ag	RGS4 block	MrgX1 antag	Lipid droplet	MrgX1 PAM	RGS4 pot	MrgX1 antag conf	HEK293 Ca flux	HEK293 Ca counter	HEK293 Ca cntr2
Cc1cc(N2C(=O)CC(N3CCN(c4ccc(C(=O)c5cccs5)cc4)CC3)C2=O)no1 (stereo not drawn)	i	i	-5.04*	-8.1	i	i	i	i	i	i
O=C(CCc1nc2ccccc2[nH]c1=O)N/N=C/c1ccccc1	i	i	i	-1.2	i	i	nt	nt	nt	nt
COC(=O)C(C(=O)Nc1ccccc1C)C1CCCCCC1 (stereo not drawn)	i	i	i	-6.2	i	i	nt	nt	nt	nt
CCOC(=O)Cc1csc(NC(=O)c2c(O)c3c(n(CC(C)C)c2=O)CCCC3)n1	i	i	-6.84*	-9.1	i	i	81.3%*	i	i	i
CCC1S/C(=N/N=C/c2ccco2)N(Cc2ccccc2C)C1=O (stereo not drawn)	i	i	i	-17.3	i	i	nt	nt	nt	nt
O=C(NCCc1ccccc1)C(NS(=O)(=O)c1cccc2nsnc12)c1ccccc1 (stereo not drawn)	i	i	-4.71*	-18.5	i	i	i	i	i	i
CC(NC(=S)NC1CCCCC1)c1ccc(C(C)(C)C)cc1 (stereo not drawn)	i	i	-6.82*	-15.6	i	i	50.9%*	i	i	i
O=C(NCc1ccco1)C1CCCN1C(=O)Nc1ccccc1Cl (stereo not drawn)	i	i	-11.7*	0.3	i	i	i	i	i	i
Oc1c(Br)cc(Br)cc1C=NCc1ccc(F)cc1	i	i	-5.18*	-8.3	i	i	i	i	i	i
COC(=O)c1cc(NC(=O)Nc2cccc(Cl)c2)ccc1Cl	i	i	-4.67*	nt	i	i	82.3%*	i	i	i
CC1CCN(C(C(=O)Nc2ccc(C(C)C)cc2)c2ccc3c(c2)OCO3)CC1 (stereo not drawn)	i	i	-5.36*	nt	i	i	i	i	i	i
CCC1CCCCN1S(=O)(=O)c1ccc2c(c1)CCN2C(=O)C1CCC1 (stereo not drawn)	i	i	i	nt	i	i	nt	nt	nt	nt
CC(OC(=O)c1nn(C)c(=O)c2ccccc12)C(=O)Nc1ccc(S(N)(=O)=O)cc1 (stereo not drawn)	i	i	i	nt	i	i	nt	nt	nt	nt
CCOC(=O)C1=C(C)Nc2nc(C)nn2C1c1ccc(OC)c(OC)c1 (stereo not drawn)	i	i	-6.74*	-6.6	i	i	i	i	i	i
Cc1cccc(OCCC(=O)NCC(=O)Nc2cccc(C)c2C)c1	i	i	i	-17.6	i	i	nt	nt	nt	nt
Cc1ccc(NC(=O)CSc2ncnc3ccccc23)cc1S(=O)(=O)N1CCCCCC1	i	i	-5.31*	-11.3	i	i	67.1%*	i	i	i
COC(=O)c1cc(NC(=O)c2ccc(-c3ccccc3)cc2)ccc1Cl	i	i	-8.14*	2.5	i	i	i	i	i	i
CCOc1ccc(/C=N/NC(=O)c2cc3c(OC)cc(OC)cc3[nH]2)cc1OC	i	i	i	1.5	i	i	nt	nt	nt	nt
CCC(C)NCCOc1cccc(Br)c1 (stereo not drawn)	i	i	-4.97*	16.8	i	i	i	i	i	i
O=C(Nc1ccncc1)c1ccc2c(c1)OCCO2	i	i	i	nt	i	i	nt	nt	nt	nt
O=C(Nc1nc(-c2ccccc2)cs1)c1ccc(=O)[nH]c1	i	i	-4.75*	12.5	i	i	i	i	i	i
Cc1ccccc1C(=O)Nc1cccc(C(=O)Nc2ccccc2C(=O)O)c1	i	i	i	-0.7	i	i	nt	nt	nt	nt
N#CCSc1n[nH]c2nc3c(c(=O)n12)C1(CCCCC1)Cc1ccccc1-3	i	i	i	-2.7	i	i	nt	nt	nt	nt
COc1ccc(Cl)cc1N(C(=O)Nc1cccc(Cl)c1)C1=NCC(C)S1 (stereo not drawn)	i	i	i	-2.3	i	i	nt	nt	nt	nt
O=C(O)CCCn1cc(NC(=O)COc2cc(F)ccc2[N+](=O)[O-])cn1	i	i	i	2.0	i	i	nt	nt	nt	nt
SMILES	MrgX1 ag	RGS4 block	MrgX1 antag	Lipid droplet	MrgX1 PAM	RGS4 pot	MrgX1 antag conf	HEK293 Ca flux	HEK293 Ca counter	HEK293 Ca cntr2
NS(=O)(=O)c1cccc(NC(=O)Nc2ccc(Cl)cc2)c1	i	i	-6.26*	-3.1	i	i	82.9%*	i	i	i
CC(C(=O)C12CC3CC(CC(C3)C1)C2)N1CCOCC1 (stereo not drawn)	i	i	i	11.3	i	i	nt	nt	nt	nt
COc1cc2c(cc1OC)C(C)N(C(=O)Nc1ccc(F)cc1)CC2 (stereo not drawn)	i	i	i	-7.7	i	i	nt	nt	nt	nt
Cc1cccc(C(=O)NC(=S)NCc2ccccc2)c1	i	i	i	nt	i	i	nt	nt	nt	nt
C=CCn1c(N2CCCC2)nc2c1c(=O)[nH]c(=O)n2C	i	i	-8.69*	nt	i	i	i	i	i	i
CN1CCN(C(=S)c2cn(CCOc3ccccc3F)c3ccccc23)CC1	i	i	i	-12.0	i	i	nt	nt	nt	nt
O=C(NNC(=O)c1cc(-c2cccnc2)nc2ccccc12)Nc1ccc(Cl)cc1	i	i	-13*	-23.5	6.9*	i	i	i	i	i
CCOc1ccc(NC(=O)CSc2nnc(-c3ccccn3)n2N)cc1	i	i	i	nt	i	i	nt	nt	nt	nt
CCC(C)Nc1nc2c(c(=O)[nH]c(=O)n2C)n1CCOc1ccccc1 (stereo not drawn)	i	i	i	-1.8	i	i	nt	nt	nt	nt
CCOC(=O)C1=C(COC(=O)C2CC(=O)N(c3ccc(C)cc3)C2)NC(=O)NC1C (stereo not drawn)	i	i	-5.77*	nt	i	i	i	i	i	i
O=C(NN1CCOCC1)NC12CC3CC(CC(C3)C1)C2	i	i	i	1.5	i	i	nt	nt	nt	nt

Screens: PubChem, several laboratories
